Results reported in ChEMBL document CHEMBL3872205, “Design, synthesis and evaluation of novel potent angiotensin II receptor 1 antagonists” (Eur J Med Chem, 2016).

Experiments:
Type in all cases: ADME, organism-based
[1] = Cmax in Wistar rat lung at 30 mg/kg, po by HPLC analysis; set-up: dose 30 mg/kg, route oral
Outline: (§1)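 Tissue distribution in male Wistar rats given oral 10, 15 or 30 mg/kg; heart, liver, spleen, lung, kidney and brain collected predose and 0.5–72 h post-dose (n = 6 per time). Tissue rinsed in saline, homogenised 0.25 g/1 mL saline, methanol extraction, dried under nitrogen, reconstituted in methanol. Analysis by reverse-phase C18 HPLC, acetonitrile/water 60:40, 1.0 mL/min, ambient temperature.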

[2] = MRT (0 to infinity) in Wistar rat brain at 10 mg/kg, po by HPLC analysis
Outline: (§2)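 Male Wistar rats (180 ± 20 g) received a single oral dose of 10, 15 or 30 mg/kg. Tissues were collected at 0, 0.5, 1, 2, 4, 6, 8, 12, 24, 48 and 72 h (n = 6 per point). Samples of 0.25 g were rinsed, then homogenized in saline (0.25 g/1 mL) and centrifuged at 10,000 × g. Supernatant was methanol-extracted, dried under nitrogen at 50 °C and reconstituted in methanol. Analysis was by C18 HPLC (acetonitrile 60% / water 40%, 1.0 mL/min).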

[3] = AUC (0 to 72 hrs) in Wistar rat brain at 15 mg/kg, po by HPLC analysis; set-up: dose 15 mg/kg, time < 72 hr, route oral
Outline: (§3)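 Wistar rats (180 ± 20 g) were dosed orally at 10, 15 or 30 mg/kg. Heart, liver, spleen, lung, kidney and brain were collected at 0–72 h (n = 6 per point). Tissue was rinsed, blotted and homogenized in saline (0.25 g/1 mL), then spun at 10,000 × g. Supernatant was methanol-extracted, dried under nitrogen at 50 °C, reconstituted in methanol and run on C18 HPLC (acetonitrile 60%/water 40%, 1.0 mL/min).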

[4] = Half life in Wistar rat Heart at 15 mg/kg, po by HPLC analysis; outline: as §1
[5] = AUC (0 to infinity) in Wistar rat brain at 10 mg/kg, po by HPLC analysis; set-up: dose 10 mg/kg, route oral, time infinity; outline: as §3
[6] = AUC (0 to infinity) in Wistar rat plasma at 10 mg/kg, po by HPLC analysis; set-up: dose 10 mg/kg, route oral, time infinity
Outline: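 Male Wistar rats (180 ± 20 g, n = 6 per group) got one oral dose. Heparinized blood was taken by retro-orbital puncture before dosing and at 0.5–72 h. Plasma was spun at 4000 × g, 4 °C, 10 min, spiked with internal standard and protein-precipitated with acetonitrile. Analysis was reverse-phase C18 HPLC (0.02 mol/L KH2PO4 55%/acetonitrile 45%, 1.0 mL/min). Calibration used 0.1–10 µg/mL, peak-height ratio, weighting concentration^-2.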

[7] = Half life in Wistar rat liver at 15 mg/kg, po by HPLC analysis; outline: as §1
[8] = Half life in Wistar rat Heart at 10 mg/kg, po by HPLC analysis; outline: as §1
[9] = MRT (0 to 72 hrs) in Wistar rat lung at 30 mg/kg, po by HPLC analysis; outline: as §2
[10] = MRT (0 to 72 hrs) in Wistar rat Heart at 10 mg/kg, po by HPLC analysis; outline: as §1
[11] = AUC (0 to 72 hrs) in Wistar rat lung at 15 mg/kg, po by HPLC analysis; set-up: dose 15 mg/kg, time < 72 hr, route oral; outline: as §3
[12] = AUC (0 to infinity) in Wistar rat liver at 15 mg/kg, po by HPLC analysis; set-up: dose 15 mg/kg, route oral, time infinity; outline: as §3
[13] = MRT (0 to 72 hrs) in Wistar rat spleen at 10 mg/kg, po by HPLC analysis; outline: as §2
[14] = Half life in Wistar rat kidney at 30 mg/kg, po by HPLC analysis; outline: as §1
[15] = Tmax in Wistar rat spleen at 10 mg/kg, po by HPLC analysis
[16] = Cmax in Wistar rat kidney at 15 mg/kg, po by HPLC analysis; set-up: dose 15 mg/kg, route oral; outline: as §1
[17] = AUC (0 to 72 hrs) in Wistar rat spleen at 10 mg/kg, po by HPLC analysis; set-up: dose 10 mg/kg, time < 72 hr, route oral; outline: as §3
[18] = AUC (0 to infinity) in Wistar rat kidney at 30 mg/kg, po by HPLC analysis; set-up: dose 30 mg/kg, route oral, time infinity; outline: as §3
[19] = AUC (0 to 72 hrs) in Wistar rat Heart at 30 mg/kg, po by HPLC analysis; set-up: time < 72 hr, dose 30 mg/kg, route oral; outline: as §3
[20] = AUC (0 to 72 hrs) in Wistar rat Heart at 10 mg/kg, po by HPLC analysis; set-up: time < 72 hr, dose 10 mg/kg, route oral; outline: as §3
[21] = Cmax in Wistar rat heart at 15 mg/kg, po by HPLC analysis; set-up: dose 15 mg/kg, route oral; outline: as §1

**Q.** What does the source list for CCCCC1=NC2(CCCC2)C(=O)N1Cc1ccc2c(ccn2-c2ccccc2-c2nnn[nH]2)c1?
**A.** Cmax [1]: 396 ng/mL; MRT inf [2]: 8.1 h; AUC(0-t) at 72 h [3]: 1180 ng·h/mL; half-life [4]: 15.8 h; AUC(0-inf) [5]: 346 ng·h/mL; AUC(0-inf) [6]: 6690 ng·h/mL; half-life [7]: 1.8 h; half-life [8]: 16.9 h; MRT last [9]: 4.85 h; MRT last [10]: 7.68 h; AUC(0-t) at 72 h [11]: 1350 ng·h/mL; AUC(0-inf) [12]: 23500 ng·h/mL; MRT last [13]: 20.2 h; half-life [14]: 22.4 h; Tmax [15]: 2 h; Cmax [16]: 210 ng/mL; AUC(0-t) at 72 h [17]: 9470 ng·h/mL; AUC(0-inf) [18]: 29400 ng·h/mL; AUC(0-t) at 72 h [19]: 7360 ng·h/mL; AUC(0-t) at 72 h [20]: 825 ng·h/mL; Cmax [21]: 283 ng/mL
